# Laboratory results taken from article PMC4822498 (Journal of pharmaceutical sciences, 2015).
# Tests used:
# HIV-1RF = test: Inhibition of cell to cell virus transmission assay; type: cell-based
# HIV-1IIIB = test: Cytopathic effects; type: cell-based
# HIV-1ZA/97/009 = test: Anti-HIV assay in fresh human PBMCs; type: cell-based
# [1] = In vitro release study from IVR segments with release modelling; type: physicochemical
# [2] = Chemical stability of the analogues in aqueous solution at pH 4.0 and 5.0; type: physicochemical
# Procedure, shortened: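 Test compound prepared as 50 µM stock solutions in 10 mM acetate buffer (pH 4.0 and 5.0) and held at 40°C/75% RH. Aliquots were taken at 0, 1, 2 and 4 weeks; time-zero samples (n=3) were stored at −80°C. Drug content was measured by HPLC with norethindrone internal standard (LOQ 18.0 pmol). k = −2.303 × slope of a linear regression of log concentration vs time (first order).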
# [3] = Determination of aqueous solubility; type: physicochemical; conditions: DDI water, 37°C
# Procedure, shortened: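 Saturated solution of test compound in 18 MΩ DDI water, shaken at 250 rpm at 37°C. Aliquots at time zero, 24 h and 48 h were filtered through 0.2 µm nylon and stored at −80°C before analysis.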
smiles,measurement,setting,value
"Cc1cc(C)cc(C(=O)c2c(C(C)C)c(=O)[nH]c(=O)n2CC2CC2)c1 [IQP-0528, 1-cyclopropylmethyl-6-(3,5-dimethyl-benzoyl)-5-isopropyl-1H-pyrimidine-2,4-dione]",EC95,HIV-1RF; HIV-1RF Cell to Cell Transmission,85 nM
same,EC50,HIV-1RF; Human immunodeficiency virus 1,6 nM
same,EC95,HIV-1IIIB; CEM-SS/HIV-1IIIB,8 nM
same,EC50,"HIV-1IIIB; Human immunodeficiency virus 1, CEM-SS",2 nM
same,EC50,"HIV-1ZA/97/009; Human immunodeficiency virus 1, PBMC, in Homo sapiens",6 nM
same,EC95,HIV-1ZA/97/009; PBMCs/HIV-1ZA/97/009,19 nM
same,diffusivity,[1]; IQP-0528 single agent IVR,3.9 ± 0.4 × 10^−10 cm^2/s
same,release of IQP-0528 relative to SAMT-10 by mass,[1]; combination IVR,~3.5 times
same,diffusivity,"[1]; combination IVR, in presence of 8% SAMT-10",2.8 ± 0.8 × 10^−10 cm^2/s
same,decrease of diffusivity in the presence of 8% SAMT-10,[1]; combination vs single agent IVR,27%
same,cumulative release,"[1]; from combination IVR, 30 days, scaled to full IVR",86 ± 13 mg/IVR
NC(=O)CCNC(=O)c1ccccc1SC(=O)c1ccccc1 [SAMT-08],concentration remaining in aqueous solution,"[2]; pH 4.0, 40°C/75% RH, 0 weeks",46.5 ± 0.1 µM
same,concentration remaining in aqueous solution,"[2]; pH 4.0, 40°C/75% RH, 1 week",40.9 ± 0.1 µM
same,concentration remaining in aqueous solution,"[2]; pH 4.0, 40°C/75% RH, 2 weeks",35.1 ± 0.5 µM
same,concentration remaining in aqueous solution,"[2]; pH 4.0, 40°C/75% RH, 4 weeks, ND = Not Detected",26.8 ± 0.2 µM
same,Degradation rate constant (k),"[2]; pH 4.0, first order",2.3 10^−7 sec^−1
same,concentration remaining in aqueous solution,"[2]; pH 5.0, 40°C/75% RH, 0 weeks",68.6 ± 0.2 µM
same,concentration remaining in aqueous solution,"[2]; pH 5.0, 40°C/75% RH, 1 week",57.3 ± 0.6 µM
same,concentration remaining in aqueous solution,"[2]; pH 5.0, 40°C/75% RH, 2 weeks",49.0 ± 1.8 µM
same,concentration remaining in aqueous solution,"[2]; pH 5.0, 40°C/75% RH, 4 weeks, ND = Not Detected",36 ± 1.43 µM
same,Degradation rate constant (k),"[2]; pH 5.0, first order",2.3 10^−7 sec^−1
same,water solubility,[3],2377.6 ± 27.8 µM
